Experiments:
Nluc-A1 receptor [1] = biological target: T1, Nluc-A1 receptor (Homo sapiens, UniProt P30542); assay: NanoBRET association kinetics of CA200645 binding; conditions: read-out: KD from kinetics (koff/kon); Nluc-A1, room temperature, 60 min, n=3
T1 sequence (P30542 2-326 limits assumed): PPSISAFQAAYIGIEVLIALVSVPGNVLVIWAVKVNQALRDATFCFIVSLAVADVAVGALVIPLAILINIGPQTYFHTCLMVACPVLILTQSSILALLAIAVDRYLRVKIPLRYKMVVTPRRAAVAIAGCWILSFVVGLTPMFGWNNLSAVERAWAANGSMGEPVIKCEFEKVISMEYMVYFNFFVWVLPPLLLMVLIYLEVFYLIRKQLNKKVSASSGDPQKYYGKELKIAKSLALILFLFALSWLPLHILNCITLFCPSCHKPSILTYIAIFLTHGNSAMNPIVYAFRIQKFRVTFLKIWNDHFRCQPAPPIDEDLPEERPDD
In short: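 Stable single-cell-cloned HEK293 Nluc-A1 cells were seeded 24 h ahead. Medium was replaced with HBSS containing 10 uM furimazine and equilibrated 15 min in the reader. The fluorescent ligand was then added at several concentrations, and each well was read once per min for 60 min.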

Nluc-A1 receptor [2] = biological target: T1, Nluc-A1 receptor; assay: NanoBRET saturation binding, HEK293 cells stably expressing Nluc-A1; conditions: Nluc-A1, concentrations up to 500 nM, non-specific 1 μM DPCPX

Kd (Nluc-A1 receptor [1]) [nM]	Compound	saturable specific BRET signal (Nluc-A1 receptor [2])
20.4 ± 6.9	CA200645	
	COc1ccc(-n2nc3c(NC(=O)CCC(=O)NCCOCCOCCNC(=O)CCCCCNC(=O)COc4ccc(/C=C/C5=[N+]6C(=Cc7ccc(-c8cccs8)n7[B-]6(F)F)C=C5)cc4)nc4ccccc4n3c2=O)cc1 [AV039]	did not detect a saturable specific BRET signal

Source: article PMC4488387 (Nature methods, 2015)
